FGF22 binding: shifts melting point of recombinant human FGF22; recombinant FGF22 thermal shift, SYPRO orange fluorescence; percent of sucrose octasulfate shift, DMSO zero; actives 1.5% (n = 340,000); activity (Tm shift, normalised), % at 9.99 µM; Q9HCT0;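 active = mean Tm shift, scaled 0 neutral to 100 positive control, at about 1.3% or above, every replicate too, limit read from the data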
NSD2 inh: blocks human histone methyltransferase NSD2. O96028. NSD2 peptide methylation, AlphaScreen, 120 min. inhibition, % at 12.5 µM. actives 0.54% (n = 310,000). AID 743445; in the data active = inhibition above about 50%
Target sequence (O96028 whole entry, looked up): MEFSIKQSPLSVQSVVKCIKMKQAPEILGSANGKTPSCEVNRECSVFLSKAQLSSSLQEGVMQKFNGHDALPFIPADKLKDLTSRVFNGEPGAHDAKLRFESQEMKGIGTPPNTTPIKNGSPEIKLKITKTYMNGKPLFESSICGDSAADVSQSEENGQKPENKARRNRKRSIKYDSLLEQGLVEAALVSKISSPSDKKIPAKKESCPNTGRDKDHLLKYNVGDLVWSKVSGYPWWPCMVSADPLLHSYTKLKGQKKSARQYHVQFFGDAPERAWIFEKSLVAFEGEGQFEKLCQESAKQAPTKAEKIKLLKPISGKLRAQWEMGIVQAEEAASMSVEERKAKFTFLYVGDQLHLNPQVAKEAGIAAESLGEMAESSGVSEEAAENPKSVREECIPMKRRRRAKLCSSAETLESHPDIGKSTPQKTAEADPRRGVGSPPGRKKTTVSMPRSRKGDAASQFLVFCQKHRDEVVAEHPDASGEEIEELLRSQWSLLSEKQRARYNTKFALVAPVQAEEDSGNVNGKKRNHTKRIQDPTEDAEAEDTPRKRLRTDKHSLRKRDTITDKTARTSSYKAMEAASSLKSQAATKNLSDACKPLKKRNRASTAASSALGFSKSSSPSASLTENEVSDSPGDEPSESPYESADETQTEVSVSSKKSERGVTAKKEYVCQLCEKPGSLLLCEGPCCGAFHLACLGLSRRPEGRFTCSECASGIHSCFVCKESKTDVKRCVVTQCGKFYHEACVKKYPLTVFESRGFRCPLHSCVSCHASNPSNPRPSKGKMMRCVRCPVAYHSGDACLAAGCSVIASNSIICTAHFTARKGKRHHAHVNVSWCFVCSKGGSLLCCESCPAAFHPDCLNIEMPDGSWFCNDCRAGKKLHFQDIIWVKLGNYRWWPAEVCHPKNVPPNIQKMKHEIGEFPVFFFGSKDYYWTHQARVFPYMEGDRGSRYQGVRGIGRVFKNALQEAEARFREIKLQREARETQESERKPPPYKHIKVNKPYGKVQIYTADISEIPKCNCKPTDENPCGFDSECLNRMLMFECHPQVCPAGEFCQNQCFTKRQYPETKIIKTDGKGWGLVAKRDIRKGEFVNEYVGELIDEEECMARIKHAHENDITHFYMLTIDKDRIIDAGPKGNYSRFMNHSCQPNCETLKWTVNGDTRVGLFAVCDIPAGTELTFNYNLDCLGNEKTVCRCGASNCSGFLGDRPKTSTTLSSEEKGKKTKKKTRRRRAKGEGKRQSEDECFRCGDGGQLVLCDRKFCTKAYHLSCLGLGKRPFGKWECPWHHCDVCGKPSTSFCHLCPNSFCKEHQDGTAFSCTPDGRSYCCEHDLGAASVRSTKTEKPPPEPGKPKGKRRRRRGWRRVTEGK
Casp6 inh: caspase-6 (human) enzyme inhibition; P55212; purified caspase-6, Z-VEID-R110 cleavage fluorescence; inhibition, % at 12.5 µM; actives 0.53% (n = 350,000); AID 686996;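 active = mean inhibition across replicates at least about 35%, with every replicate also reaching that limit, limit read from the data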;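 also: 0% = median of neutral control wells and 100% = no fluorescence left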
SIRT5 block: sirtuin-5 (human) deacylase inhibition; Q9NXA8; AID 652115; Purified SirT5, succinyl-peptide AMC, trypsin-coupled fluorescence; actives 1.1% (n = 330,000); inhibition, % at 15 µM; in the data active = inhibition above about 15%
UCH37 DUB inh: inhibitors of human deubiquitinating enzyme UCH37; Q9Y5K5; purified proteasome/UCH37, Ub-AMC cleavage fluorescence; inhibition, % (no concentration beside the values); actives 0.33% (n = 330,000); AID 588478;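 active = mean inhibition over replicate wells above about 20%, limit read from the data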;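 also: 0% = compound-free wells with enzyme and 100% = wells lacking proteasome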
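assay system = human UCH37 enzyme supplied as purified proteasome complex | amount = proteasome at 0.15 nM in the dispensed enzyme solution | schedule = 30 min compound-proteasome preincubation then 25 min substrate reaction, room temperature | measured by = fluorescence, ex 355 nm, em 460 nm | benchmarks = no-proteasome wells (full inhibition) and compound-free wells (no inhibition)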
* hit, by the source's call. In the library only some 2.6% were active in any assay of this set; here they are far more common.

Results for COc1ccc(S(=O)(=O)Nc2ccc3c(c2)C(=O)N([C@H](C)CO)C[C@H](C)[C@@H](CN(C)Cc2ccc4c(c2)OCO4)O3)cc1 ?
FGF22 binding: 0; Casp6 inh: -1; SIRT5 block: -3

How did O=c1cc(CSc2ccccc2)nc(-c2ccncc2)[nH]1 do in these assays?
FGF22 binding: 0; NSD2 inh: 0; Casp6 inh: 0; SIRT5 block: 5; UCH37 DUB inh: 0

Results for CS(=O)(=O)C1=NSC2=NC(=O)/C(=C\c3ccc(-c4ccccc4)o3)C(=N)N21 ?
UCH37 DUB inh: 10

Results for COC(=O)N(C)C[C@H]1OCc2ccccc2-c2c(n(C)c3ccccc23)C(=O)N([C@@H](C)CO)C[C@@H]1C ?
FGF22 binding: 0; Casp6 inh: 3; SIRT5 block: 18*

How did C[C@@H]1CN([C@H](C)CO)C(=O)c2cc(NS(=O)(=O)c3cn(C)cn3)ccc2O[C@@H](C)CCCCO[C@H]1CN(C)C(=O)Nc1ccc(C(F)(F)F)cc1 do in these assays?
FGF22 binding: -1; Casp6 inh: 2; SIRT5 block: -6

Results for CC[N+]1(C)CCC(=C2c3ccccc3CC(=O)c3sccc32)CC1 (stereo not given) ?
NSD2 inh: 8; UCH37 DUB inh: 7

What do the screens show for `CN=c1sc(C(=O)Nc2ccccc2)c(C)n1C`?
FGF22 binding: 0; NSD2 inh: -2; Casp6 inh: -5; SIRT5 block: 1; UCH37 DUB inh: 5

How did O=C(N/C(=C\c1ccco1)C(=O)N1CCCCC1)c1ccc([N+](=O)[O-])cc1 do in these assays?
FGF22 binding: 0; NSD2 inh: 1; Casp6 inh: -4; SIRT5 block: 17*; UCH37 DUB inh: 2

How did CC[n+]1c(/C=C/N(C)c2ccccc2)oc2ccc(F)cc21 do in these assays?
NSD2 inh: 8; UCH37 DUB inh: 24*

How did O=C(COC(=O)c1ccc([N+](=O)[O-])o1)NC1CCCc2ccccc21 (stereo not given) do in these assays?
FGF22 binding: 0; NSD2 inh: 1; Casp6 inh: 25; SIRT5 block: -10; UCH37 DUB inh: 20*

Results for COc1cc2cc(CN(CCCN3CCOCC3)Cc3nnnn3Cc3ccccc3)c(=O)[nH]c2cc1OC ?
FGF22 binding: 0; NSD2 inh: 0; Casp6 inh: -2; SIRT5 block: -1; UCH37 DUB inh: -92

What do the screens show for `C[C@H](CO)N1C[C@H](C)[C@@H](CN(C)C)Oc2ccc(NC(=O)Nc3ccc(F)cc3)cc2C1=O`?
FGF22 binding: 0; Casp6 inh: 4; SIRT5 block: -2

What do the screens show for `CO[C@H]1CN(C)C(=O)c2ccc(NC(=O)C3CCOCC3)cc2OC[C@@H](C)N(C(C)=O)C[C@H]1C`?
FGF22 binding: 0; Casp6 inh: 0

Results for COc1ccc(NC(=O)c2ccco2)c([N+](=O)[O-])c1 ?
NSD2 inh: 1; UCH37 DUB inh: 2

How did COc1ccc(S(=O)(=O)N2CCN(C(=S)NC3CCCCC3)CC2)cc1 do in these assays?
FGF22 binding: 43*; NSD2 inh: 0; Casp6 inh: -1; SIRT5 block: 4; UCH37 DUB inh: 2

How did COc1ccc(-n2c(NN)nc3sc4c(c3c2=O)CCCC4)cc1 do in these assays?
FGF22 binding: 43*; NSD2 inh: 4; Casp6 inh: 0; SIRT5 block: -3; UCH37 DUB inh: -2

What do the screens show for `Cc1cc(C(=O)NN=Cc2ccc(-c3ccccc3Cl)o2)n[nH]1`?
UCH37 DUB inh: -57

What do the screens show for `CC[n+]1c(/C=C/N(C)c2ccccc2)oc2ccccc21`?
FGF22 binding: 0; NSD2 inh: 3; Casp6 inh: 3; SIRT5 block: 5; UCH37 DUB inh: 21*

Results for Cc1ccc(NC(=O)N2CCCC2C(=O)NCC2CCCCC2)cc1 (stereo not given) ?
FGF22 binding: 0; NSD2 inh: -1; Casp6 inh: -2; SIRT5 block: -3; UCH37 DUB inh: 1

Results for Cc1noc(C)c1NC(=O)N(C)C[C@@H]1Oc2ccc(NS(=O)(=O)c3ccc(Cl)cc3)cc2CC(=O)N([C@H](C)CO)C[C@@H]1C ?
FGF22 binding: 0; Casp6 inh: 0; SIRT5 block: 4

What do the screens show for `O=C(CCCc1ccccn1)c1ccc(-c2ccccc2)cc1`?
FGF22 binding: 44*; NSD2 inh: 0; Casp6 inh: 1; UCH37 DUB inh: 1

What do the screens show for `N/C(Cc1cccc2ccccc12)=N\OC(=O)c1ccc2c(c1)OCO2`?
FGF22 binding: 44*; NSD2 inh: -3; Casp6 inh: -1; SIRT5 block: -1; UCH37 DUB inh: 16

Results for CN=C(NC(=O)Nc1c(C)cccc1C)NC(=O)Nc1c(C)cccc1C ?
FGF22 binding: 44*; NSD2 inh: -2; Casp6 inh: 14; SIRT5 block: 1; UCH37 DUB inh: 2

How did O=C(O)C1Cn2c(nc3c(c2=O)C2(CCCC2)Cc2ccccc2-3)S1 (stereo not given) do in these assays?
FGF22 binding: 43*; Casp6 inh: 2; SIRT5 block: 2; UCH37 DUB inh: -8

Results for O=C(NCCc1ccccc1)c1ccc(-c2ccc(F)c(F)c2)c2ccoc12 ?
FGF22 binding: 0; NSD2 inh: -1; Casp6 inh: -1; SIRT5 block: -6

How did CC(C)(C)c1ccc(OCC(=O)NN=Cc2ccc(N3CCOCC3)cc2)cc1 do in these assays?
UCH37 DUB inh: -38

How did C[C@@H]1CNC(=O)c2c(C(=O)NCc3ccc(CNC(=O)OC(C)(C)C)cc3)ncn21 do in these assays?
FGF22 binding: 42; Casp6 inh: -1; SIRT5 block: -3

Results for CC(C)CCNC(=O)C(=O)NC1CCCC1 ?
FGF22 binding: 44*; NSD2 inh: 7; Casp6 inh: 4; SIRT5 block: 3; UCH37 DUB inh: 2

What do the screens show for `COCCNC(=O)C(c1ccc(C)o1)N(CCOC)C(=O)Cn1nnc2ccccc21` (stereo not given)?
FGF22 binding: 44*; NSD2 inh: -2; Casp6 inh: -6; SIRT5 block: -5; UCH37 DUB inh: -2

Results for Cc1nc2ccc(C(=O)N/N=C/c3cc([N+](=O)[O-])ccc3O)cc2[nH]1 ?
FGF22 binding: 0; NSD2 inh: 1; Casp6 inh: -6; SIRT5 block: -1

How did O=C(NCC[C@@H]1CC[C@@H](NC(=O)C2CCC2)[C@H](CO)O1)Nc1ccc(Cl)cc1 do in these assays?
FGF22 binding: 0; Casp6 inh: -1; SIRT5 block: 1

Compound activity: PubChem BioAssay, several laboratories
